The values below come from paper PMC8682075 (Biochimie, 2020).

Read-outs that look alike come from different tables or passages of the source.

The target of one assay is T1, MMUT WT (Homo sapiens, UniProt P22033).
T1 sequence (P22033 33-750): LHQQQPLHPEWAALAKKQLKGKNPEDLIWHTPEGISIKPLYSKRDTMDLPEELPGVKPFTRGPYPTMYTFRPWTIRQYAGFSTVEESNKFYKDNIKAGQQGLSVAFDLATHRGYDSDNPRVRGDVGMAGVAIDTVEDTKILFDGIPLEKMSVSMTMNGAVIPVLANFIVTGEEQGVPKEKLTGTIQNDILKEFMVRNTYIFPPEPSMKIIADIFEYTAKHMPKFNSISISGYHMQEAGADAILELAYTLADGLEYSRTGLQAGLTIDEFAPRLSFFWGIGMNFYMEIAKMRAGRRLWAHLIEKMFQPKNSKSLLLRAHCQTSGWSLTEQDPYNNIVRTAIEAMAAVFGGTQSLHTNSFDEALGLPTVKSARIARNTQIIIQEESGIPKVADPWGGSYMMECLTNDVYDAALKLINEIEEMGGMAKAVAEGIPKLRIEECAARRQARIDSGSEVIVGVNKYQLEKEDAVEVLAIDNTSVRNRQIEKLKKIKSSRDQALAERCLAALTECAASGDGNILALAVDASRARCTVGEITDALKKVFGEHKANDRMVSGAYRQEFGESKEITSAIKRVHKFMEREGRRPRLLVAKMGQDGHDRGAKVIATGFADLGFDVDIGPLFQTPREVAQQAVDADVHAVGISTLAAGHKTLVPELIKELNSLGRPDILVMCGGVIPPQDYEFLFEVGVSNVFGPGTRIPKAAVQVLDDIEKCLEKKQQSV
As to the kind of experiment: Activity screen. Type of assay: biochemical. The following applies: cobamide 1 μM, MMUT WT 0.01 μM, 30 minutes. The method, boiled down: (§1)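 At 30 °C, reaction was started with thiokinase, MgCl₂, ADP and methylmalonyl-CoA. Final levels were cofactor 1 μM and (R)-methylmalonyl-CoA 2 mM. Enzyme was WT 0.01 μM, G717V 1 μM, other variants 0.1 μM. After 30 min, an aliquot went into 2.5 mM DTNB; CoA was taken from A412 (ε 14,150 M⁻¹ cm⁻¹).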

Assay [1] deals with MMUT variants G648D, V633G, G717V, P86L, Y100C, Y231N. The assay is described as follows: Activity screen. Type of assay: biochemical, human. The following applies: cobamide 1 μM, variants 0.1 μM (G717V 1 μM), 30 minutes. The method in brief:
as §1

Assay [2] deals with T2, MMUT (methylmalonyl-CoA mutase) (Homo sapiens, UniProt P22033).
T2 sequence (P22033 33-750): T1 sequence (P22033 33-750)
As to the kind of experiment: Coupled thiokinase/DTNB spectrophotometric MMUT activity assay. Type of assay: biochemical. The method in brief: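 In the coupled kinetic assay, succinyl-CoA was converted by thiokinase to CoA, which was detected spectrophotometrically with DTNB. C-terminally His-tagged MMUT was at 10 nM. Enzymatically made (R)-methylmalonyl-CoA was fixed at 4 mM. Adenosylated cofactor was varied per cofactor, from 0.031 μM at lowest to 12 μM at highest. K_M,app and k_cat come from ≥5 replicates over ≥2 independent experiments and two biological samples.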

For assay [3], the target named is T2, MMUT (methylmalonyl-CoA mutase). The following applies: cited from earlier work.
For assay [4] the target is unchanged. The following applies: read-out: KM, app; previously reported value ref 57; cited from earlier work.
The target is the same in assay [5]. As to the kind of experiment: Cobamide equilibrium binding by quenching of intrinsic protein fluorescence. Conditions: MMUT 0.2 μM, fluorescence quenching. The method, boiled down: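 Fluorescence quenching used MMUT at 0.2 μM, from N-terminal His-tag (E. coli BL21(DE3)pLysS) and C-terminal His-tag preparations. Adenosylated cofactor was titrated at 0.19–2.5 μM or 0.23–2.5 μM, depending on cofactor class. Plate-reader excitation/emission was 282/340 nm. Kd came from a quadratic fit allowing for ligand depletion. Values were averaged over ≥5 technical replicates from ≥2 independent experiments.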

Take `C/C1=C2/[N-][C@H]([C@H](CC(N)=O)[C@@]2(C)CCC(=O)NC[C@@H](C)OP(=O)([O-])O[C@H]2[C@@H](O)[C@@H](n3cnc4cc(C)c(C)cc43)O[C@@H]2CO)[C@]2(C)N=C(/C(C)=C3N=C(/C=C4N=C1[C@@H](CCC(N)=O)C\4(C)C)[C@@H](CCC(N)=O)[C@]\3(C)CC(N)=O)[C@@H](CCC(N)=O)[C@]2(C)CC(N)=O.[CH2-][C@H]1O[C@@H](n2cnc3c(N)ncnc32)[C@H](O)[C@@H]1O.[Co]` [AdoCbl, adenosylcobalamin, reference compound]: the “activity of WT MMUT with the cobamide (in words)” value at MMUT WT is reported as “active”. Further, the “activity of MMUT variants with the cobamide (in words)” value in assay [1] is given as “significantly reduced specific activity”. Also, the “MMUT activity with the cobamide (in words)” value in assay [2] (coupled spectrophotometric assay) is reported as “active”. The Km in assay [2] (read-out: KM, app, methylmalonyl-CoA 4 mM, MMUT 10 nM) was 0.04 ± 0.02 µM; in assay [4], 0.05 µM. For the same compound, the Kd in assay [3] (previous study of MMUT ref 49) was 40 nM; in assay [3] (previous study of MMUT ref 50) it was 270 ± 110 nM; in assay [5], 80 ± 30 nM.

Broadly, the Km is the substrate concentration at which the rate is half of its maximum. What is called Kd is a measure of binding affinity in units of concentration.
